Screening results as filed in PubChem BioAssay.
Granule exo inh: lytic granule exocytosis inhibition | hit rate 0.66% among 360,000 | inhibition, % at 10 µM | TALL-104 LAMP-1 surface exposure, flow cytometry; cells stimulated with thapsigargin and PMA;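 active means inhibition above about 55%, limit read from the data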
MT1-MMP act inh: inhibitors of human MT1-MMP activation; P50281; HT1080 RFP-PRO-GFP cells, GFP/RFP ratio fluorescence, overnight; percent of plate control window, DMSO zero; GFP/RFP ratio change, % at 20 µM; hit rate 0.061% among 360,000; AID 651647;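 active means GFP/RFP ratio change of at least 30% with cell ATP level not reduced by more than half and red fluorescence within 50% of control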
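Compound: 20 µM single dose, 1% DMSO / System: HT1080 RFP-PRO-GFP cells / Controls: DMSO and RFP-L50D-GFP cell wells / Read-out basis: GFP/RFP fluorescence ratio / Schedule: overnight compound exposure at 37 °C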
DAGLB inhibitor: diacylglycerol lipase beta (human) inhibition; Q8NCG7; HEK293T DAGLB membrane lysate, EnzChek fluorogenic substrate; inhibition, % at 5.17 µM; hit rate 0.059% among 340,000; AID 504411; in the data active means inhibition above about 34%;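 further: 0% = enzyme with vehicle and 100% = wells lacking enzyme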
Target sequence (Q8NCG7 whole entry, looked up): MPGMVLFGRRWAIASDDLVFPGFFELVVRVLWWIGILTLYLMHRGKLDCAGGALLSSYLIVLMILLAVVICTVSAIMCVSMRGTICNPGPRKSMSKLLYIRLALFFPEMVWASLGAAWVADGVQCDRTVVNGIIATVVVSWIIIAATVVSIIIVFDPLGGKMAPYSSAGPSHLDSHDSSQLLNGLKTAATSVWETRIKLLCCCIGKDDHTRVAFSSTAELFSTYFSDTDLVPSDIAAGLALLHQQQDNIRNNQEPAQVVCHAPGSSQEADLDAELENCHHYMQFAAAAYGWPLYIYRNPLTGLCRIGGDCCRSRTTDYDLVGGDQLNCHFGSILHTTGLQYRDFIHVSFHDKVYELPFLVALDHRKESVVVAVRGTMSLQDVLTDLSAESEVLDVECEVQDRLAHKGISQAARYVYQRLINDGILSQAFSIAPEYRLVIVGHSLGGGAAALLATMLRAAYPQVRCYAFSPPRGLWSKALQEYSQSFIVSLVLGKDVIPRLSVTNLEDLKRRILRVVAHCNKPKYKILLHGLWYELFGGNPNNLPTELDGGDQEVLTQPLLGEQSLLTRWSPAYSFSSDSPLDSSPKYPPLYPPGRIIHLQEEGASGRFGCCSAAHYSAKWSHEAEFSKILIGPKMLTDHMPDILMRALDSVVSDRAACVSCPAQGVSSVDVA
VLA-4 inh: inhibition in a human VLA-4 binding assay | P13612 | VLA-4 expressing cells, ligand binding flow cytometry | inhibition, % (about 7 µM as worked out from the volumes in the protocol) | hit rate 0.2% among 330,000 | AID 2557; in the data active means inhibition above about 50%
ABCB6 inh 2: inhibitors of human ABC transporter ABCB6; Q9NP58; K562-ABCB6 porphyrin accumulation, flow cytometry, 1 h; active compounds read low; hit rate 0.19% among 360,000; fluorescence ratio to DMSO, % at 10 µM;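 active means fluorescence ratio to DMSO below 75%, the collection mean minus 3 SD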;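 further: signal is porphyrin accumulated inside mitochondria; 100% equals median channel fluorescence of DMSO control wells; lower ratio means ABCB6 inhibition with less porphyrin fluorescence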
FGF22 binding: binders of recombinant human FGF22 by thermal shift. Q9HCT0. SYPRO orange fluorescence; percent of sucrose octasulfate shift, DMSO zero. activity (Tm shift, normalised), % at 9.99 µM. hit rate 1.5% among 340,000. AID 651658;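 active means mean Tm shift, scaled 0 neutral to 100 positive control, at about 1.3% or above, every replicate too, limit read from the data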
Numbers without * were called inactive; u = inconclusive; x = no result given. Sampled rows, rich in hits. Any-hit rate of the full collection: about 2%.

SMILES | Granule exo inh | MT1-MMP act inh | DAGLB inhibitor | VLA-4 inh | ABCB6 inh 2 | FGF22 binding
Nc1ccc2c(c1)C(=O)c1ccc(Cl)cc1-2 | -5 | 1 | 27 | x | 93 | 1
Cc1[nH]c2ccccc2c1C(=O)CSc1nc2cc(S(=O)(=O)N3CCCCC3)ccc2o1 | 5 | x | -4 | 8 | 69* | x
S=C(Nc1cccc(Cl)c1)N(CCCN1CCCC1)Cc1cccn1Cc1ccc(Cl)cc1 | 85* | -9 | 0 | 13 | 94 | 0
CC(C)CN=Cc1c(O)c([N+](=O)[O-])cc2oc3c(c12)CCCC3 | 95* | -26 | 33 | -217 | 124 | x
CCN1/C(=C2\C(=O)N(C)C(=S)N2c2ccccc2)C=Cc2ccccc21 | -2 | -5 | 3 | 4 | 101 | 0
CO[C@H]1CN(C)C(=O)c2cc(NC(=O)Nc3ccc(C(F)(F)F)cc3)ccc2OC[C@H](C)NC[C@@H]1C | x | x | x | x | x | 0
COC(=O)c1c(NC(=O)CCCC(=O)O)sc(C)c1C | -1 | -2 | 1 | -5 | 102 | x
C[C@@H]1CN([C@@H](C)CO)C(=O)c2cc(NC(=O)Nc3cccc4ccccc34)ccc2O[C@@H](C)CCCCO[C@@H]1CN(C)CC1CCCCC1 | x | x | x | x | x | 1
CC1=NN(c2cccc(C(=O)O)c2)C(=O)/C1=C\C=C/c1ccccc1 | 8 | 7 | x | x | 99 | 43*
C/C(CC(=O)Nc1ccc(Cl)cc1C(F)(F)F)=N\NC(=O)c1cccs1 | -6 | -6 | 1 | 3 | 97 | 0
CCC(=O)N1[C@@H]2c3cccc(=O)n3C[C@@H]2[C@@H](CO)[C@@H]1C(=O)N1CCc2ccccc2C1 | x | x | x | x | x | 0
CCOC(=O)[C@]12CCC=C1N(Cc1ccc3c(c1)OCO3)C(=O)[C@H](CC(=O)NCc1cccs1)C2 | -4 | 2 | x | x | 98 | 43*
O=c1nc(N2CCOCC2)nc(N/N=C/c2ccc3c(c2)OCO3)[nH]1 | 0 | 0 | -1 | 4 | 96 | 44*
C[C@@H]1CN([C@@H](C)CO)C(=O)c2cc(C#C[C@@H](C)O)cnc2O[C@@H]1CN(C)C(=O)Cc1ccccn1 | x | x | x | x | x | 0
Cc1ccc(NC(=O)CN2C(=O)S/C(=C/c3ccc(-c4cccc(C(=O)O)c4)o3)C2=O)cc1 | 2 | -10 | 1 | x | 94 | 43*
CCC(C)c1ccccc1O (centres undefined) | -2 | -2 | -1 | 14 | 104 | 0
O=[N+]([O-])c1ccc(O)c(/C=N/NC(=S)Nc2ccc(Cl)cc2Cl)c1 | u | -11 | 13 | 15 | 98 | 0
Oc1cccc(-c2sc3ccccc3c2-c2ccc(OCCN3CCCCC3)cc2)c1 | 59* | -4 | x | x | 103 | -1
COc1ccc(/C=N/NC(=S)NCCc2ccccc2)cc1 | 64* | 5 | -1 | -8 | 100 | 0
O=C(Nc1ccccc1)C1CC(=O)n2ncnc2N1 (centres undefined) | -4 | 3 | 1 | -5 | 104 | 0
CCCn1c(SCC(=O)N2CCCCC2)nnc1-c1ccccn1 | x | x | x | 23 | x | 44*
O=C(Nc1cccc(F)c1)/C(=C\c1cccnc1)NC(=O)c1ccco1 | 1 | 2 | -2 | 14 | 91 | 44*
Cc1ccc(NS(=O)(=O)c2cc(C(=O)N(C)C)ccc2C)cc1C | -7 | 1 | -2 | x | 99 | 43*
CCC(=O)Nc1ccc(/C(C)=N\NC(=O)c2ccc(C)s2)cc1 | -1 | -3 | -5 | 2 | 90 | x
CC(Sc1nc2ccccc2c(=O)n1CCCN1CCOCC1)C(=O)N1CCc2ccccc21 (centres undefined) | -1 | 5 | 2 | x | 95 | 44*
SMILES | Granule exo inh | MT1-MMP act inh | DAGLB inhibitor | VLA-4 inh | ABCB6 inh 2 | FGF22 binding
CC(C)NC(=O)N(C)C[C@@H]1OCCCC[C@H](C)Oc2ccc(N(C)C)cc2C(=O)N([C@@H](C)CO)C[C@@H]1C | x | x | x | x | x | -1
Cc1ccc(-n2ncc(C(=O)Nc3cc(Cl)cc(Cl)c3)c2C2CCNCC2)cc1C | 88* | -4 | 3 | x | 118 | 43
O=C(N/N=C1/CCCc2ccccc21)c1cc([N+](=O)[O-])cc([N+](=O)[O-])c1 | x | x | x | -2 | x | 43*
CCOc1ccc(Nc2ccnc3cc(Cl)ccc23)cc1 | 0 | -6 | 1 | -1 | 97 | 0
CCC(=O)N1C[C@@H](O)COC[C@H]2O[C@H](CC(=O)NCc3cc(F)cc(F)c3)CC[C@@H]21 | x | x | x | x | x | 0
COc1ccc(CNC(=O)C[C@@H]2C=C[C@H](NC(=O)CN(C)C)[C@H](CO)O2)cc1 | x | x | x | x | x | 0
O=C(C[n+]1ccccc1)N/N=C/c1ccccc1Cl | 10 | 4 | 1 | 23 | 98 | 0
CS(=O)(=O)N1[C@@H](CO)[C@@H](c2ccccc2)C12CN(C(=O)c1ccccc1F)C2 | x | x | x | x | x | 0
Cc1noc(C)c1NC(=O)N(C)C[C@@H]1Oc2c(NC(=O)NC(C)C)cccc2C(=O)N([C@H](C)CO)C[C@@H]1C | x | x | x | x | x | 0
CCC(=O)Nc1ccc2c(c1)OC[C@H](C)N(C(=O)C1CC1)C[C@H](C)[C@@H](OC)CN(C)C2=O | x | x | x | x | x | 0
CCOC(=O)C1(CCc2ccccc2)CCN(C(=O)CCc2cnn(C)c2)CC1 | 0 | -3 | -3 | -5 | 85 | 44*
Cc1cc(C)c2oc(C(=O)Nc3ccc(S(=O)(=O)Nc4nccs4)cc3)cc(=O)c2c1 | 1 | 3 | 4 | 1 | 97 | 43*
C[C@@H]1CCCCO[C@@H](CN(C)C(=O)Cc2ccccc2)[C@@H](C)CN([C@H](C)CO)C(=O)c2cc(NC(=O)CCC(F)(F)F)ccc2O1 | x | x | x | x | x | 0
CCOc1cc(CNCCCN2CCOCC2)ccc1OCC(=O)NC(C)(C)C | -3 | -16 | -1 | 8 | 100 | 42
C[C@H](CO)N1C[C@H](C)[C@H](CN(C)S(C)(=O)=O)Oc2c(NS(=O)(=O)c3ccccc3)cccc2C1=O | x | x | x | x | x | 0
COc1ccc(NC(=O)Nc2ccc(CC(=O)O)cc2)cc1 | 0 | 1 | 1 | -1 | 99 | 43*
Cc1ccc(SC2=C(Sc3ccc(C)cc3)C(=O)c3ccccc3C2=O)cc1 | 93* | -32 | -1 | 14 | 113 | 0
CC(=O)Nc1cccc(NC(=O)c2ccc(COc3ccccc3)cc2)c1 | -9 | 3 | -3 | x | 97 | 43*
CCOC(=O)c1c(C)n(C)c2cc(Br)c(O)c(O)c12 | 3 | 8 | -2 | 12 | 94 | 0
CC(=O)Nc1sc(C)c(C)c1C(=O)OCC(=O)NCc1ccc(Cl)cc1 | -2 | 0 | 0 | 1 | 99 | 0
Cc1sc(N/N=C/c2ccco2)nc1-c1ccccc1 | -2 | -2 | -9 | -9 | 103 | 44*
O=C(N[C@H]1CC[C@H](CCNS(=O)(=O)c2cccc(Cl)c2)O[C@@H]1CO)c1ccncc1 | x | x | x | x | x | 0
